Measurements published in ChEMBL document CHEMBL1132950, “Synthesis, structure, and antitumor activity of a novel tetranuclear titanium complex” (J Med Chem, 2000).

Assays:
HEp-2 [1] = test: In vitro percentage of live HEP-2 cells after treatment at 100 uM; assay type: functional, cell-based; conditions: Homo sapiens
Method in brief: (§1)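 Ti complex encapsulated in DPPC liposomes and diluted in 0.9% NaCl. It was added to monolayer cells grown in L-15 with 5% fetal calf serum, penicillin G and gentamicin at 37 °C and 100% humidity, then incubated 72 h at 37 °C. Cells were trypsinized and stained with 0.4% trypan blue, and live cells were counted in a Neubauer chamber. Viability is treated/control viable cells ×100. Five runs.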

Vero [2] = test: In vitro percentage of live Vero cells after treatment at 100 uM; assay type: functional, cell-based; conditions: Chlorocebus sabaeus; method in brief: as §1
Vero [3] = test: In vitro percentage of live Vero cells after treatment at 500 uM; assay type: functional, cell-based; conditions: Chlorocebus sabaeus; method in brief: as §1
Mus musculus [4] = test: In vivo activity expressed as life span value of average treated / untreated AJ mice for 11.6/6 days (SEM value = 1.93); assay type: functional, organism-based
Method in brief: (§2)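 Female AJ mice (20–25 g, 5–8 weeks) received 10^6 TA-3 ascites cells ip. From day 3 they got 0.1 mL ip of liposomal complex (1.5×10^-2 M in Ti complex, 0.9% NaCl), each dose equal to 6.2 mg/kg, daily for 1–5 consecutive days. Groups had 5–7 animals. Survival days are given as treated/untreated.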

Mus musculus [5] = test: In vivo activity expressed as life span value of average treated / untreated AJ mice for 9.6/6 days (SEM value = 1.55); assay type: functional, organism-based; conditions: in the assay text read “9.3/6 days” for “9.6/6 days”; method in brief: as §2
Mus musculus [6] = test: In vivo activity expressed as life span value of average treated / untreated AJ mice for 15/6 days (SEM value = 2.54); assay type: functional, organism-based; method in brief: as §2
Mus musculus [7] = test: In vivo activity expressed as life span value of average treated / untreated CF-1 mice for 25.2/13 days (SEM value = 1.94); assay type: functional, organism-based
Method in brief: (§3)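 Female CF-1 mice (30–35 g, 5–8 weeks) received 10^6 TA-3 ascites cells ip. Three days later, daily ip injections of 0.1 mL DPPC-liposomal complex (1.5×10^-2 M in Ti complex, in 0.9% NaCl) began, each dose equal to 4.1 mg/kg, given for 1–5 consecutive days. Groups had 5–7 mice. Mean survival days are given as treated/untreated.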

Mus musculus [8] = test: In vivo activity expressed as life span value of average treated / untreated CF-1 mice for 20/13 days (SEM value = 1.54); assay type: functional, organism-based; method in brief: as §3
HEp-2 [9] = test: In vitro percentage of live HEP-2 cells after treatment at 80 uM; assay type: functional, cell-based; conditions: Homo sapiens; method in brief: as §1
Vero [10] = test: In vitro percentage of live Vero cells after treatment at 8 uM; assay type: functional, cell-based; conditions: Chlorocebus sabaeus; method in brief: as §1
Mus musculus [11] = test: In vivo activity expressed as life span value of average treated / untreated CF-1 mice for 25/13 days (SEM value = 1.92); assay type: functional, organism-based; method in brief: as §3
HEp-2 [12] = test: In vitro percentage of live HEP-2 cells after treatment at 500 uM; assay type: functional, cell-based; conditions: Homo sapiens; method in brief: as §1
Vero [13] = test: In vitro percentage of live Vero cells after treatment at 80 uM; assay type: functional, cell-based; conditions: Chlorocebus sabaeus; method in brief: as §1
HEp-2 [14] = test: In vitro percentage of live HEP-2 cells after treatment at 8 uM; assay type: functional, cell-based; conditions: Homo sapiens; method in brief: as §1
Mus musculus [15] = test: In vivo activity expressed as life span value of average treated / untreated CF-1 mice for 26/13 days (SEM value = 2); assay type: functional, organism-based; method in brief: as §3
Mus musculus [16] = test: In vivo activity expressed as life span value of average treated / untreated AJ mice for 17.6/6 days (SEM value = 2.93); assay type: functional, organism-based; method in brief: as §2
Mus musculus [17] = test: In vivo activity expressed as life span value of average treated / untreated AJ mice for 11.3/6 days (SEM value = 1.88); assay type: functional, organism-based; method in brief: as §2

For “cyclo-Tetrakis[bis(1-phenyl-3-methyl-4-benzoylpyrazol-5-onato)-mu-oxotitanium(IV)]”, the viability (HEp-2 [1]) was 40.3%, the viability (Vero [2]) was 97.1% and the viability (Vero [3]) was 95.2%. It also gave a T/C (Mus musculus [4]) of 193%, a T/C (Mus musculus [5]) of 155% and a T/C (Mus musculus [6]) of 254%. The T/C (Mus musculus [7]) was 194%, the T/C (Mus musculus [8]) was 154% and the viability (HEp-2 [9]) was 77.4%. The viability (Vero [10]) was 100%, the T/C (Mus musculus [11]) was 192% and the viability (HEp-2 [12]) was 30%. The viability (Vero [13]) was 98.4%, the viability (HEp-2 [14]) was 77.4% and the T/C (Mus musculus [15]) was 200%. For the same substance, the T/C (Mus musculus [16]) was 293% and the T/C (Mus musculus [17]) was 188%.
